Data published in PubChem BioAssay AID504382 (The Scripps Research Institute Molecular Screening Center, 2011).
Among all 2,500 compounds or so, about 460 (18%) were called active. Not all results are given here. Unmarked numbers belong to inactive results.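 How the source made its calls: active means mean activation above a cutoff of low control average plus 3 SD from the earlier screen (cut at about 12% in these data); inactive means the rest.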

test: IANBD-channel fluorescence artefacts in buffer – biochemical, artefact control for cardiac RTF calcium sensitizer project, confirmation (AID 504382); settings: IANBD fluorescence interference counterscreen, EC20 Ca2+, at 7.2 µM, hits give high values
In short: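 Also added: EC20 calcium, 0.472 mM; dosing: single nominal 7.2 µM compound dose, 0.7% DMSO final; timing: 15 min, 25 °C; detection: fluorescence intensity, excitation 480 nm, emission 540 nm; replicates: each compound tested in triplicate wells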

Question: With `O=C(O)C1=CC2c3ccccc3C1c1ccccc12` as the molecule, how does the fluorescence artifact activation read?
Answer: The fluorescence artifact activation was 0.01%.

Question: With `CCN(CC)c1ccc(N=Cc2c(O)n(Cc3ccco3)c(=O)[nH]c2=O)cc1` as the molecule, how does the fluorescence artifact activation read?
Answer: Its fluorescence artifact activation is 0.1%.

Question: For `Cc1ccc(/C=C2/Sc3ccc(C(=O)N4CCC5(CC4)OCCO5)cc3NC2=O)cc1`, which fluorescence artifact activation is on record?
Answer: The fluorescence artifact activation was 38.7% (active).

Question: For `O=c1[nH]c(=O)n(C2CCCCC2)c(O)c1/C=C/C=Nc1ccccc1`, which fluorescence artifact activation is on record?
Answer: The fluorescence artifact activation was 0.28%.

Question: With `CN1C(=O)/C(=C\c2ccc(N3CCCCC3)o2)C(=O)NC1=S` as the molecule, how does the fluorescence artifact activation read?
Answer: Its fluorescence artifact activation is 0.13%.

Question: Which fluorescence artifact activation does the source give for `CCN(CC)C(=O)c1ccc(NC(=O)COc2ccc([N+](=O)[O-])cc2Cl)cc1` here?
Answer: The fluorescence artifact activation was 0.19%.

Question: With `COc1cc(/C=C2/C(=O)NC(=O)N(c3ccc(C)cc3)C2=O)cc(OC)c1OC` as the molecule, how does the fluorescence artifact activation read?
Answer: The fluorescence artifact activation was 0.06%.

Question: With `CCc1ccccc1N1C(=O)/C(=C/c2ccc(N3CCN(C)CC3)o2)C(=O)NC1=S` as the molecule, how does the fluorescence artifact activation read?
Answer: The fluorescence artifact activation was 119% (active).

Question: With `Cc1cccc(-n2c(O)c(/C=C/C=Nc3ccccc3)c(=O)[nH]c2=O)c1` as the molecule, how does the fluorescence artifact activation read?
Answer: The fluorescence artifact activation was 59.9% (active).

Question: For `O=c1[nH]c(O)c(C=Nc2ccccc2Oc2ccccc2)c(=O)[nH]1`, which fluorescence artifact activation is on record?
Answer: The fluorescence artifact activation was 0.37%.

Question: Which fluorescence artifact activation does the source give for `COC(=O)C1=C(c2cccc(OC)c2OC)C[C@@H]2CC[C@H]1N2C(=O)NCc1ccco1` here?
Answer: The fluorescence artifact activation was 1.08%.

Question: With `OC12CCCCC1C(c1ccccc1)NCC2` (centres undefined) as the molecule, how does the fluorescence artifact activation read?
Answer: Its fluorescence artifact activation is 0.14%.

Question: For `COc1ccc(N=Nc2c(O)[nH]c(=S)[nH]c2=O)cc1`, which fluorescence artifact activation is on record?
Answer: Its fluorescence artifact activation is 0.58%.

Question: Which fluorescence artifact activation does the source give for `O=Cc1c(C(=O)O)n(Cc2ccc(Cl)cc2)c2ccccc12` here?
Answer: Its fluorescence artifact activation is 0.14%.

Question: Which fluorescence artifact activation does the source give for `CCN1C[C@]2(CO)CC[C@H](OC)[C@@]34C5C[C@H]6[C@H](OC)C5[C@](O)(C[C@H]6OC)[C@@H](C(OC)C23)[C@@H]14` (some centres undefined) here?
Answer: Its fluorescence artifact activation is 2.26%.

Question: For `CN1C(=O)C(=Cc2sc(=O)n(-c3ccccc3)c2N2CCCCC2)C(=O)N(C)C1=O`, which fluorescence artifact activation is on record?
Answer: Its fluorescence artifact activation is -0.07%.

Question: Which fluorescence artifact activation does the source give for `CCOC(=O)c1ccccc1C(=O)OCC` here?
Answer: Its fluorescence artifact activation is 1510% (active).

Question: For `O=C1NC(=O)C(=Cc2cn(CCOc3ccc4c(c3)OCO4)c3ccccc23)C(=O)N1`, which fluorescence artifact activation is on record?
Answer: Its fluorescence artifact activation is 1.05%.

Question: Which fluorescence artifact activation does the source give for `CCOCCCNC(=O)C1c2cc(OC)c(OC)cc2C(=O)N2CCCCC12` (centres undefined) here?
Answer: The fluorescence artifact activation was 0.42%.

Question: With `C=Cn1ccnc1P(=S)(c1nccn1C=C)c1nccn1C=C` as the molecule, how does the fluorescence artifact activation read?
Answer: The fluorescence artifact activation was 6.72%.

Question: Which fluorescence artifact activation does the source give for `COc1ccc(CC(=O)N2CCN(C)CC2)cc1OC` here?
Answer: The fluorescence artifact activation was 0.89%.

Question: With `CN1CCc2cc3c(c4c2C1Cc1ccccc1-4)OCO3` (centres undefined) as the molecule, how does the fluorescence artifact activation read?
Answer: Its fluorescence artifact activation is 0.18%.

Question: Which fluorescence artifact activation does the source give for `Cc1cc(N2CCCC2)ccc1C=C(C#N)C#N` here?
Answer: Its fluorescence artifact activation is 17.8% (active).

Question: For `COc1ccc(OC)c(-n2c(O)c(C=NCCN3CCNCC3)c(=O)[nH]c2=S)c1`, which fluorescence artifact activation is on record?
Answer: Its fluorescence artifact activation is 3.37%.
